Assay results reported in ChEMBL document CHEMBL2331214, “Structure-Based Design and Synthesis of an HIV-1 Entry Inhibitor Exploiting X-Ray and Thermodynamic Characterization” (ACS Med Chem Lett, 2013).

Tests used:
[1] = Inhibition of HIV1 isolate YU2 gp120 binding to human CD4 expressed in dog CF2Th cells coexpressing CCR5 after 2 to 4 hrs by luciferase reporter gene assay; type: cell-based, Human immunodeficiency virus type 1 (isolate YU2)
Method in brief: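 HIV-1 YU2 infection of Cf2Th cells expressing CD4 and CCR5; the IC50 is for inhibition of viral entry.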

[2] = Binding affinity to HIV1 full length gp120 by isothermal titration calorimetric assay; design: species or system Human immunodeficiency virus 1
Method in brief: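 ITC titration of full-length monomeric gp120 with ligand at 25 °C.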

[3] = Inhibition of AMLV gp120 binding to human CD4 expressed in canine CF2Th cells coexpressing CCR5 after 2 to 4 hrs by luciferase reporter gene assay; type: cell-based, Amphotropic murine leukemia virus
[4] = tested on: Human immunodeficiency virus 1; assay: Activation of HIV1 isolate YU2 infectivity in CD4 negative dog CF2Th cells expressing CCR5 by luciferase reporter gene assay relative to TS-2-224; type: organism-based; conditions: human immunodeficiency virus 1, cf2th
[5] = tested on: Human immunodeficiency virus 1; assay: Activation of HIV1 isolate YU2 infectivity in CD4 negative dog CF2Th cells expressing CCR5 by luciferase reporter gene assay relative to NBD556; type: organism-based; conditions: human immunodeficiency virus 1, cf2th
Method in brief: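 HIV-1 YU2 infection of CD4-negative Cf2Th-CCR5 cells; relative activation of viral infectivity is normalized to the reference CD4-mimetic agonist.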

[6] = tested on: Human immunodeficiency virus 1; assay: Antiviral activity against 0.01 to 0.1 MOI HIV1 Env-pseudovirus Clade B infected in human TZM-bl cells after 30 mins by luciferase assay; type: functional, organism-based; conditions: Human immunodeficiency virus 1, Clade B, 0.5 h
Method in brief: (§1)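 Neutralization breadth is tested against a panel of 42 diverse Tier 2 clade B and C Env-pseudoviruses. IC50 values are summarized as geometric mean titers for the sensitive strains.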

[7] = tested on: Human immunodeficiency virus 1; assay: Antiviral activity against 0.01 to 0.1 MOI HIV1 Env-pseudovirus Clade C infected in human TZM-bl cells after 30 mins by luciferase assay; type: functional, organism-based; conditions: Human immunodeficiency virus 1, Clade C, 0.5 h; method in brief: as §1

SMILES	IC50 [1]	Kd [2]	IC50 [3]	fold change (FC) [4]	fold change (FC) [5]	IC50 [6]	IC50 [7]
N=C(N)N[C@H]1Cc2ccccc2[C@@H]1NC(=O)C(=O)Nc1ccc(Cl)c(F)c1.O=CO	22.9 µM	250 nM	> 100 µM	0.1	–	–	–
N=C(N)N[C@@H]1Cc2ccccc2[C@H]1NC(=O)C(=O)Nc1ccc(Cl)c(F)c1.O=CO	21.3 µM	300 nM	> 100 µM	0	–	–	–
N=C(N)NCC[C@@H]1Cc2ccccc2[C@H]1NC(=O)C(=O)Nc1ccc(Cl)c(F)c1.O=CO	68.5 µM	2000 nM	> 100 µM	–	0	–	–
N=C(N)NC[C@@H]1Cc2ccccc2[C@H]1NC(=O)C(=O)Nc1ccc(Cl)c(F)c1.O=CO	37.9 µM	6200 nM	> 100 µM	–	0.11	–	–
N=C(N)NCC[C@H]1Cc2ccccc2[C@@H]1NC(=O)C(=O)Nc1ccc(Cl)c(F)c1.O=CO	28.2 µM	340 nM	> 100 µM	–	0.17	–	–
N=C(N)NC[C@H]1Cc2ccccc2[C@@H]1NC(=O)C(=O)Nc1ccc(Cl)c(F)c1.O=CO	2.3 µM	110 nM	> 100 µM	–	0	1700 nM	14 µM
N=C(N)NCC1Cc2ccccc2C1NC(=O)C(=O)Nc1ccc(Cl)c(F)c1 (racemic)	10.3 µM	–	–	–	–	–	–
